Screening results (PubChem BioAssay)
STK33 kinase inh: human STK33 kinase inhibition | 320,000 tested, 0.073% active | purified STK33, MBP phosphorylation, ADP-Glo luminescence | inhibition, % at 10 µM | AID 2661;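 active means inhibition at or above 25%, using the most active replicate where run in duplicate; inactive means inhibition below 25%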
Target sequence (Q9BYT3 whole entry, looked up): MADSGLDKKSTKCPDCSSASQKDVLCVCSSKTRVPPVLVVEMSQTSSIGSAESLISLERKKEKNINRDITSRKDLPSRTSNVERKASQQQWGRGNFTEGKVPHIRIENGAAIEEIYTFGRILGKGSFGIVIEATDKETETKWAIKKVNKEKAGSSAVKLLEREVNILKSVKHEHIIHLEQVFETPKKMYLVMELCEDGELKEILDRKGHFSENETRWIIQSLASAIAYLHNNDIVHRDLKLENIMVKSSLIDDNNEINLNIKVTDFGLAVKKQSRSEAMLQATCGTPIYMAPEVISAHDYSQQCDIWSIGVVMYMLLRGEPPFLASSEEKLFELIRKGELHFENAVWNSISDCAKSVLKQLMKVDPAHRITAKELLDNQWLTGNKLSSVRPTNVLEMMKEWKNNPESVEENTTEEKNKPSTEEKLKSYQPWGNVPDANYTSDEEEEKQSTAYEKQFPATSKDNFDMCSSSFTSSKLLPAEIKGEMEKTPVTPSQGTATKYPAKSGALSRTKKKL
MEKK2mut PB1 HTS: signal of MEK5 binding to mutant human MEKK2 PB1 domain; bead flow cytometry, Alexa488-MEK5 binding to MEKK2 mutant; percent response, % at 10 µM; 290,000 tested, 0.35% active; in the data active means percent response above about 24%, passing the limit was not always enough
GSK3 alpha inh: human GSK-3 alpha kinase inhibition. P49840. 320,000 tested, 0.1% active. ADP-Glo luminescence, 60 min. inhibition, % at 10 µM;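 active means more than half of replicates show inhibition above 20%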;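 further: GST-tagged GSK-3 alpha with peptide substrate and 25 µM ATP; 0% = DMSO neutral wells and 100% = GW8510 positive control wells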
GSK3beta inhib: blocks human GSK3beta kinase activity. P49841. GST-GSK3beta kinase, ADP-Glo luminescence, 60 min; active compounds read low. activity score (negative = inhibition), % at 10 µM. 300,000 tested, 0.038% active;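 active means more than half of replicate wells score below -50%, meaning over 50% inhibition versus plate controls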;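 further: 0% = median DMSO wells and -100% = median GW8510 positive control wells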
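Assay system: GST-fused GSK3beta enzyme, cell-free / Medium: Tris pH 7.5 buffer with MgCl2, DTT, BSA, heparin / Also added: peptide substrate plus 25 µM ATP (final) / Compound: 10 µM single point / Timing: kinase reaction with compound 60 min at room temperature / Detection: ADP-Glo luminescence / Benchmarks: DMSO neutral wells and GW8510 at 20 µM as positive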
MEKK2wt PB1 HTS: raises or lowers MEK5 binding to wildtype human MEKK2 PB1 domain | Q9Y2U5 | bead flow cytometry, Alexa488-MEK5 binding to MEKK2 WT; actives lie on both sides | binding response (% of control), % at 10 µM | 290,000 tested, 1.1% active; in the data active means binding response below about 67% or above about 130%
MEKK3 PB1 HTS: MEKK3-MEK5 PB1 interaction, increase or decrease | bead-based flow cytometry, Alexa488-MEK5 binding to MEKK3; actives lie on both sides; 0 = blocked by unlabeled MEK5, 100 = vehicle | binding response (% of control), % at 10 µM | 290,000 tested, 1.4% active | AID 1529;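 active means binding response more than 3 SD above or below the average of its plate-row segment, actives on both sides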;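 further: Alexa488 bead fluorescence after subtracting the streptavidin-only scavenger bead signal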
MEKK2wt confirm: raises or lowers MEK5 binding to wildtype human MEKK2, retest | shares compounds with MEKK3 PB1 HTS | bead flow cytometry, Alexa488-MEK5 binding to MEKK2 WT; actives lie on both sides | binding response (% of control), % at 10 µM | 5,900 tested, 2.4% active | AID 1892; in the data active means binding response below about 16% or above about 210%; inactive means in between
MEKK2mut-MEK5: signal of MEK5 binding to mutant human MEKK2, retest; shares compounds with MEKK3 PB1 HTS; bead flow cytometry, Alexa488-MEK5 binding to MEKK2 mutant; percent response, % at 10 µM; 5,900 tested, 2% active; in the data active means percent response mostly above about 71%, no sharp cut-off; inactive means mostly below about 38%;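 further: higher means compound restores mutant binding toward wildtype level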
MEKK3-MEK5 inh: confirmation of inhibitors of MEK5 binding to human MEKK3; shares compounds with MEKK3 PB1 HTS; bead flow cytometry, Alexa488-MEK5 binding to MEKK3; active compounds read low; binding response (% of control), % at 10 µM; 5,900 tested, 1.8% active; AID 1894;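 active means binding response below 72% of control, or above a set upper limit, though filed actives all read lower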;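 further: 100% = DMSO only wells and 0% = binding blocked by excess unlabeled MEK5; lower values mean stronger disruption of MEK5 binding to MEKK3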
The depositor's hits bear a star; [ ] = another dose, or the depositor's remark. Only some compounds are listed: those with a hit (about 2.1% of all), similar ones and a draw of the others.

Results for CCc1cc(=O)oc2cc(C)cc(OCC(=O)NC(Cc3ccc(Cl)cc3)C(=O)O)c12 (stereo not given) ?
STK33 kinase inh: -0.8; MEKK2mut PB1 HTS: 0.0; GSK3 alpha inh: 2.6; GSK3beta inhib: -0.4; MEKK2wt PB1 HTS: 102.0; MEKK3 PB1 HTS: 99.0

Results for O=S(=O)(c1ccc(F)cc1)N1CCN(S(=O)(=O)c2cccs2)CC1 ?
STK33 kinase inh: -0.7; MEKK2mut PB1 HTS: 3.0; GSK3 alpha inh: -0.6; GSK3beta inhib: -3.1; MEKK2wt PB1 HTS: 107.0; MEKK3 PB1 HTS: 101.0

Results for Nc1c(N(CCC2=CCCCC2)C(=O)COc2ccc(F)cc2)c(=O)[nH]c(=O)n1Cc1ccccc1 ?
STK33 kinase inh: -0.7; GSK3 alpha inh: 0.5

What do the screens show for `CCN(CC(=O)Nc1ccc(NC(C)=O)cc1)C(=O)/C=C/c1c(C)nn(-c2ccc(F)cc2)c1C`?
STK33 kinase inh: -0.2; MEKK2mut PB1 HTS: 4.0; GSK3 alpha inh: -0.1; GSK3beta inhib: -1.5; MEKK2wt PB1 HTS: 103.0; MEKK3 PB1 HTS: 102.0

Results for CN1CCN(C(c2ccc(C(F)(F)F)cc2)c2cc(Cl)c3cccnc3c2O)CC1 (stereo not given) ?
STK33 kinase inh: 0.1; MEKK2mut PB1 HTS: 12.0; GSK3 alpha inh: -1.5; GSK3beta inhib: -1.8; MEKK2wt PB1 HTS: 130.0; MEKK3 PB1 HTS: 105.0

What do the screens show for `Cc1ccc(S(=O)(=O)Nc2ccc(C(=O)NCc3ccncc3)cc2)cc1`?
STK33 kinase inh: -1.2; MEKK2mut PB1 HTS: 6.0; GSK3 alpha inh: 0.1; GSK3beta inhib: 0.1; MEKK2wt PB1 HTS: 105.0; MEKK3 PB1 HTS: 102.0

What do the screens show for `CCn1c(O)c(N=NC(=O)CNc2cccc(C)c2)c2ccccc21`?
STK33 kinase inh: -4.7; MEKK2mut PB1 HTS: 1.0; GSK3 alpha inh: 0.4; GSK3beta inhib: -0.7; MEKK2wt PB1 HTS: 107.0; MEKK3 PB1 HTS: 148.0*; MEKK2wt confirm: 100.0; MEKK2mut-MEK5: 3.0; MEKK3-MEK5 inh: 102.0

How did CC(C)NS(=O)(=O)c1ccc(NC(=O)C(C)Oc2ccc(C(=O)c3ccccc3)cc2)cc1 (stereo not given) do in these assays?
STK33 kinase inh: -3.5; MEKK2mut PB1 HTS: -1.0; GSK3 alpha inh: 0.1; GSK3beta inhib: -1.9; MEKK2wt PB1 HTS: 100.0; MEKK3 PB1 HTS: 147.0*; MEKK2wt confirm: 97.0; MEKK2mut-MEK5: -9.0; MEKK3-MEK5 inh: 102.0

What do the screens show for `C/C(=N\NC(=O)c1cccc(S(=O)(=O)Nc2ccccc2Cl)c1)c1ccco1`?
STK33 kinase inh: -1.0; MEKK2mut PB1 HTS: 0.0; GSK3 alpha inh: 1.3; GSK3beta inhib: 0.4; MEKK2wt PB1 HTS: 103.0; MEKK3 PB1 HTS: 102.0

What do the screens show for `COC(=O)C1CCN(Cc2ccc(OCCCN3CCN(c4ccc([N+](=O)[O-])cc4)CC3)cc2)CC1`?
STK33 kinase inh: -0.7; MEKK2mut PB1 HTS: 39.0; GSK3beta inhib: 2.6; MEKK2wt PB1 HTS: 144.0*; MEKK3 PB1 HTS: 105.0; MEKK2wt confirm: 108.0; MEKK2mut-MEK5: -1.0; MEKK3-MEK5 inh: 86.0

How did Cc1nn(-c2ccccc2)c(C)c1/C=N/NC(=O)c1cccs1 do in these assays?
STK33 kinase inh: 1.1; MEKK2mut PB1 HTS: -1.0; GSK3 alpha inh: 4.3; GSK3beta inhib: 2.2; MEKK2wt PB1 HTS: 100.0; MEKK3 PB1 HTS: 133.0*; MEKK2wt confirm: 104.0; MEKK2mut-MEK5: 1.0; MEKK3-MEK5 inh: 104.0

Results for CC(Sc1nc(-c2ccccc2)cc(C(F)(F)F)n1)C(=O)N1CCC(C(N)=O)CC1 (stereo not given) ?
STK33 kinase inh: -1.1; MEKK2mut PB1 HTS: -12.0; GSK3 alpha inh: -4.0; GSK3beta inhib: -0.7; MEKK2wt PB1 HTS: 83.0; MEKK3 PB1 HTS: 75.0*[inhibitor]; MEKK2wt confirm: 97.0; MEKK2mut-MEK5: -5.0; MEKK3-MEK5 inh: 100.0

Results for O=C1CC(c2ccccc2)CN1C(=O)c1cccnc1 (stereo not given) ?
STK33 kinase inh: 1.0; MEKK2mut PB1 HTS: 6.0; GSK3 alpha inh: -1.0; GSK3beta inhib: -1.6; MEKK2wt PB1 HTS: 124.0; MEKK3 PB1 HTS: 141.0*; MEKK2wt confirm: 102.0; MEKK2mut-MEK5: 0.0; MEKK3-MEK5 inh: 99.0

How did COc1ccc2cc1Oc1ccc(cc1)CC1c3c(cc(OC)c4c3Oc3cc5c(cc3O4)CCNC5C2)CCN1C (stereo not given) do in these assays?
STK33 kinase inh: 1.5; MEKK2mut PB1 HTS: 30.0*; GSK3 alpha inh: -1.7; GSK3beta inhib: -1.4; MEKK2wt PB1 HTS: 186.0*; MEKK3 PB1 HTS: 75.0; MEKK2wt confirm: 174.0; MEKK2mut-MEK5: 50.0; MEKK3-MEK5 inh: 107.0

Results for COc1ccc(C2CC(=O)OC3=C2C(=O)CC(C)(C)C3)c(OC)c1 (stereo not given) ?
STK33 kinase inh: 0.9; MEKK2mut PB1 HTS: -2.0; GSK3 alpha inh: -1.2; GSK3beta inhib: -0.7; MEKK2wt PB1 HTS: 80.0; MEKK3 PB1 HTS: 69.0*[inhibitor]; MEKK2wt confirm: 93.0; MEKK2mut-MEK5: 1.0; MEKK3-MEK5 inh: 96.0

How did O=C(NNC(=S)Nc1cccc(C(F)(F)F)c1)c1ccccc1Cl do in these assays?
STK33 kinase inh: -0.6; MEKK2mut PB1 HTS: 1.0; GSK3 alpha inh: -4.9; GSK3beta inhib: 4.8; MEKK2wt PB1 HTS: 91.0; MEKK3 PB1 HTS: 66.0*[inhibitor]; MEKK2wt confirm: 103.0; MEKK2mut-MEK5: 4.0; MEKK3-MEK5 inh: 100.0

How did COC(=O)c1sc(NC(=O)c2cnccn2)c(C(=O)OC)c1C do in these assays?
STK33 kinase inh: -0.7; MEKK2mut PB1 HTS: -1.0; GSK3beta inhib: -0.7; MEKK2wt PB1 HTS: 100.0; MEKK3 PB1 HTS: 99.0

Results for Cc1cc(/C=C(\C#N)C(=O)Nc2ccc(F)cc2)c(C)n1-c1ccc(N2CCOCC2)c([N+](=O)[O-])c1 ?
STK33 kinase inh: -0.7; MEKK2mut PB1 HTS: 1.0; GSK3 alpha inh: -1.2; GSK3beta inhib: -1.3; MEKK2wt PB1 HTS: 101.0; MEKK3 PB1 HTS: 101.0

Results for Cc1cc2nc(SCCOC(=O)Nc3ccccc3)nc(C)c2cc1C ?
STK33 kinase inh: -1.0; MEKK2mut PB1 HTS: 3.0; GSK3 alpha inh: 2.8; GSK3beta inhib: -2.5; MEKK2wt PB1 HTS: 107.0; MEKK3 PB1 HTS: 106.0

Results for Cn1c(-c2c(N)n(-c3ccccc3)c3nc4ccccc4nc23)nc2ccccc21 ?
STK33 kinase inh: -1.1; MEKK2mut PB1 HTS: 1.0; GSK3 alpha inh: -0.7; GSK3beta inhib: -0.1; MEKK2wt PB1 HTS: 93.0; MEKK3 PB1 HTS: 68.0*[inhibitor]; MEKK2wt confirm: 106.0; MEKK2mut-MEK5: -2.0; MEKK3-MEK5 inh: 106.0

Results for CCOC(=O)C1C(=O)C=C(c2ccc(C)cc2)CC1c1ccccc1 (stereo not given) ?
STK33 kinase inh: -0.8; MEKK2mut PB1 HTS: 2.0; GSK3 alpha inh: -0.8; GSK3beta inhib: -1.3; MEKK2wt PB1 HTS: 105.0; MEKK3 PB1 HTS: 118.0

How did Cc1[nH]c2ccccc2c1/C=N/NC(=O)c1cccs1 do in these assays?
STK33 kinase inh: 2.5; MEKK2mut PB1 HTS: 128.0*; GSK3 alpha inh: 1.3; GSK3beta inhib: -1.1; MEKK2wt PB1 HTS: 88.0; MEKK3 PB1 HTS: 98.0; MEKK2wt confirm: 104.0; MEKK2mut-MEK5: 2.0; MEKK3-MEK5 inh: 98.0
